According to ChEMBL document CHEMBL3120048 (J Med Chem, 2014):
Active and inactive are the calls of the source. The calls are words filed in the database; no cut-off is given here.

What was measured:
Hepatitis C virus = test: Antiviral activity against Hepatitis C virus Con1 genotype 1b expressing NS2-NS5B infected in human HuH7 cells after 72 hrs by luciferase reporter gene assay; format: functional, organism-based, Hepacivirus hominis; details: isolate Con1, Huh-7, 72 h
Summary of the method: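 Cells carrying a bicistronic luciferase reporter subgenomic replicon (Con1 GT-1b, NS2-NS5B coding region) were incubated with compound for 72 h. Relative luciferase levels were then read with Bright-Glo substrate, and EC50 values were derived from these readings.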

[1] = Inhibition of HCV genotype 1b NS5Bdelta21 RNA dependent RNA polymerase expressed in Escherichia coli JM109 (DE3); parameters: species or system Hepatitis C virus subtype 1b
Homo sapiens [2] = organism: Homo sapiens; test: Inhibition of DNA polymerase-gamma (unknown origin)
Homo sapiens [3] = organism: Homo sapiens; test: Inhibition of DdRp-2 (unknown origin)
Enterovirus C = test: Inhibition of poliovirus RdRp
Homo sapiens [4] = organism: Homo sapiens; test: Inhibition of DNA polymerase-alpha (unknown origin)
[5] = biological target: DNA polymerase beta (Homo sapiens) (UniProt P06746); test: Inhibition of DNA polymerase-beta (unknown origin)

For `CCOc1cc(NC(=O)C2(NC(=O)c3ccc4c5c(n(C)c4c3)CCCC53CCCCC3)CCC2)ccc1/C=C/C(=O)O`, which EC50 (Hepatitis C virus) is on record?
Its EC50 is 0.094 µM.

What about the IC50 [1] of the same molecule?
Its IC50 is 0.46 µM.

For `O=C(O)/C=C/c1ccc(NC(=O)C2(NC(=O)c3ccc4c(c3)nc(-c3ccoc3)n4C3CCCCC3)CCNCC2)cc1`, which EC50 (Hepatitis C virus) is on record?
Its EC50 is 5 µM.

What about the IC50 [1] of the same molecule?
The IC50 was 0.043 µM.

For `Cc1c(C(=O)N[C@H](C)C(=O)Nc2ccc(/C=C/C(=O)O)cc2)ccc2c1nc(-c1ccoc1)n2C1CCCCC1`, which IC50 [1] is on record?
Its IC50 is 0.89 µM.

With `Cn1c(C(=O)O)cc2cc(NC(=O)C3(NC(=O)c4ccc5c(c4)nc(-c4ccoc4)n5C4CCCCC4)CCCNC3)ccc21` (single isomer, unassigned; enantiomer 1) as the molecule, how does the IC50 [1] read?
Its IC50 is 1.3 µM.

Which EC50 (Hepatitis C virus) does the source give for `Cn1c(C2(NC(=O)c3ccc4c5c(n(C)c4c3)CCCC53CCCCC3)CCC2)nc2ccc(/C=C/C(=O)O)cc21` here?
The EC50 was 0.049 µM.

What about the IC50 [1] of the same molecule?
The IC50 was 0.18 µM.

Which IC50 [1] does the source give for `Cc1cc2c(cc1C(=O)N[C@H](C)C(=O)Nc1ccc(/C=C/C(=O)O)cc1)nc(-c1ccoc1)n2C1CCCCC1` here?
The IC50 was 4 µM.

For `Cn1c2c(c3ccc(C(=O)O)cc31)C1(CCCCC1)CCC2`, which EC50 (Hepatitis C virus) is on record?
The EC50 was over 11 µM.

And the IC50 [1]?
Its IC50 is 16 µM.

For `Cn1c(C(=O)O)cc2cc(NC(=O)C3(NC(=O)c4ccc5c(c4)nc(-c4ccoc4)n5C4CCCCC4)CCCNC3)ccc21` (single isomer, unassigned; enantiomer 2), which IC50 [1] is on record?
Its IC50 is 0.084 µM.

Which IC50 [1] does the source give for `C[C@@H](NC(=O)c1ccc2c(n1)nc(-c1ccoc1)n2C1CCCCC1)C(=O)Nc1ccc(/C=C/C(=O)O)cc1` here?
Its IC50 is 0.33 µM.

Which results are given for `COc1ccc2c(c1)OCCn1c-2c(C2CCCCC2)c2ccc(C(=O)NC3(C(=O)Nc4ccc(/C=C/C(=O)O)cc4)CCC3)cc21`?
EC50 (Hepatitis C virus): 0.004 µM; IC50 [1]: 0.56 µM

Which IC50 [1] does the source give for `Cn1c(C(=O)O)cc2cc(NC(=O)C3(NC(=O)c4ccc5c(c4)nc(-c4ccoc4)n5C4CCCCC4)CCNCC3)ccc21` here?
Its IC50 is 0.055 µM.

Which EC50 (Hepatitis C virus) does the source give for `O=C(O)COc1ccc2[nH]cc(C[C@H](NC(=O)c3ccc4c(c3)nc(-c3ccoc3)n4C3CCCCC3)C(=O)O)c2c1` here?
Its EC50 is 65 µM.

Which EC50 (Hepatitis C virus) does the source give for `Cn1c(C2(NC(=O)c3ccc4c5c(n(C)c4c3)CCCC53CCCCC3)CCC2)nc2cc3cc(C(=O)O)sc3cc21` here?
The EC50 was 0.038 µM.

And the IC50 [1]?
Its IC50 is 0.35 µM.

For `Cn1c(C2(NC(=O)c3ccc4c(C5CCCC5)c(-c5ncc(Br)cn5)n(C)c4c3)CCC2)nc2ccc(/C=C/C(=O)O)cc21` [DELEOBUVIR], which IC50 [1] is on record?
Its IC50 is 0.05 µM.

And the inhibition (Homo sapiens [2])?
The inhibition was “inactive”.

And the inhibition (Homo sapiens [3])?
The inhibition was “inactive”.

What about the inhibition (Enterovirus C) of the same molecule?
The inhibition was “inactive”.

And the inhibition (Homo sapiens [4])?
Its inhibition is “inactive”.

And the inhibition [5]?
The inhibition was “inactive”.

With `C[C@@H](NC(=O)c1ccc2c(c1)nc(-c1ccoc1)n2C1CCCCC1)C(=O)Nc1ccc(/C=C/C(=O)O)cc1` as the molecule, how does the IC50 [1] read?
Its IC50 is 0.088 µM.
